Bioassay records deposited in PubChem BioAssay by Sanford-Burnham Center for Chemical Genomics.
PABP polyA inh = blocks human PABP binding to poly(A) RNA; 1% of 290,000 active; fluorescence polarization; P11940; AID 2014; inhibition, % at 35 µM;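 further: calls also rest on retests at 20 µM and on dose response follow-up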
eIF4H FP inh = inhibitors of RNA binding by human eIF4H. Q15056. eIF4H fluorescence polarization binding assay. inhibition, % at 35 µM. 0.94% of 290,000 active. AID 2012;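 further: calls also rest on retests at 20 µM and on dose response follow-up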
MT1-MMP act inh = blocks activation of human MT1-MMP | GFP/RFP ratio change, % at 20 µM | HT1080 RFP-PRO-GFP cells, GFP/RFP ratio fluorescence, overnight; percent of plate control window, DMSO zero | 0.061% of 360,000 active;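 active means GFP/RFP ratio change of at least 30% with cell ATP level not reduced by more than half and red fluorescence within 50% of control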
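Assay system: RFP-PRO-GFP reporter HT1080 cells; read-out basis: GFP/RFP fluorescence ratio; benchmarks: DMSO wells and RFP-L50D-GFP cells; doses: 20 µM single dose, 1% DMSO; schedule: overnight cell settling, then overnight compound exposure, 37 °C, 5% CO2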
SKN-1 block = blocks SKN-1 activity in C. elegans; C. elegans VP596 Pgst-4::GFP/RFP ratio, acrylamide-induced, 24 h; inhibition, % at 21.8 µM; 0.49% of 360,000 active;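 active means interference check ratio from 0.5 to 1.5 plus GFP to RFP signal ratio inhibition reaching or exceeding a fixed threshold, cut at about 30% in these data, passing the limit was not always enough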
MLLE-PAM2 inh = inhibitors of microRNA-mediated deadenylation, human PABP1 MLLE binding | GST-MLLE / FITC-PAM2 fluorescence polarization | 0.36% of 360,000 active | AID 588489 | inhibition, % at 20 µM; in the data active means inhibition above about 35%, passing the limit was not always enough;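 further: plate controls were DMSO wells with GST-MLLE for no effect and wells lacking GST-MLLE protein for full effect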
* = called active by the depositor; ? = inconclusive; . = no result shown. Hits are enriched below; roughly 1.7% of the tested compounds scored in any of these assays. Unless noted, how the calls were made is not given here.

SMILES	PABP polyA inh	eIF4H FP inh	MT1-MMP act inh	SKN-1 block	MLLE-PAM2 inh
C=CC[C@H](CC(=O)N(CCO)Cc1ccccc1)C(=O)NCCOC(=O)[C@@H](CC=C)CC(=O)OC(C)(C)C	.	.	1	17	0
Brc1ccc(-c2nc(-c3cccnc3)no2)o1	-2	4	-6	52*	-3
O=C(O)c1cc(-c2ccc(/C=C3\NC(=O)N(c4ccc(Cl)cc4)C3=O)o2)ccc1Cl	92*	85*	-1	8	-15
c1cc(-c2cccs2)nc(-c2cccs2)c1	-8	0	4	5	-4
CCC1CCCCN1CC(=O)c1c(C)[nH]c2cc(C)ccc12 (stereo not given)	3	12	-1	-6	-14
O=[N+]([O-])c1ccccc1Oc1ncccc1[N+](=O)[O-]	-6	-2	4	-5	2
O=C(NNC(=S)NC(=O)c1ccccc1[N+](=O)[O-])c1ccccc1O	11	16	7	8	16
O=c1[nH]cnc2scc(-c3ccc(-c4ccccc4)cc3)c12	35*	59	3	8	-7
COC(=O)c1c(C)[nH]c(O)c1C=Nc1ccc(C(C)C)cc1	80*	85*	-47	14	-78
O=C(O)CN1C(=O)C2C3CC(C2C1=O)C1C(c2ccc(F)cc2)c2sc(=O)[nH]c2SC31 (stereo not given)	5	8	2	48*	39*
Cc1n[nH]c(=O)c2c(NC(=O)CSc3ccccc3Cl)oc(C)c12	.	.	4	8	25
CCc1ccc(OCCCCN(C)Cc2ccccc2)cc1	4	17	12	-2	1
O=C(O)/C(=C/c1ccco1)NC(=O)c1ccccc1	120*	72*	-3	-5	6
C/C(CC(=O)Nc1ccccn1)=N\NC(=O)C(=O)Nc1ccccc1C	-10	14	1	13	0
Cc1cc2cc(CNC(=O)c3cccc([N+](=O)[O-])c3)ccc2n1C	4	46	-1	47*	-14
COc1ccc2c(c1)c(C(O)CN1CCN(Cc3ccc4c(c3)OCO4)CC1)c(C)n2C (stereo not given)	17	10	-10	44*	0
C=CCNc1ncnc2sc(SC)nc12	2	-7	-3	50*	11
COc1ccc(N/C=C2/Sc3ccccc3NC2=O)cc1	13	2	5	0	28
COc1ccc(OC)c(S(=O)(=O)N2CCCCC2C(=O)N2CCN(c3ccccn3)CC2)c1 (stereo not given)	-3	5	0	-5	38*
Cc1nc2ccccc2c(=O)n1/N=C/c1c(O)ccc2ccccc12	8	-3	1	0	-9
Cc1ccccc1-n1c(=O)c(C#N)cc2c(=O)n3ccccc3nc21	13	18	-2	-5	-7
CCCCc1c(CCC)c(=N)c2ccccc2n1C	58*	2	-1	5	-107
N/C(=N\OC(=O)c1cccc(Cl)c1)c1cccnc1	0	-4	-5	42*	-15
O=C(COC(=O)c1ccc(Cl)nc1)Nc1ccc2ccccc2c1	.	.	5	47*	-15
CCN(CC)S(=O)(=O)c1cc(NC(=O)CNc2c(C)n(C)n(-c3ccccc3)c2=O)ccc1C	-4	-8	-4	9	6
SMILES	PABP polyA inh	eIF4H FP inh	MT1-MMP act inh	SKN-1 block	MLLE-PAM2 inh
CCC(=O)N1CCCN(S(=O)(=O)c2ccc(C)cc2)C1c1ccc(OC)cc1 (stereo not given)	10	3	-1	5	0
CO/N=C/C=C1/N(C)c2ccccc2C1(C)C	7	-3	0	7	-2
O=C(/C=C/c1cccc([N+](=O)[O-])c1)NC(=S)Nc1ccc(CN2CCOCC2)cc1	4	-7	-18	-2	40*
O=C1NN(c2ccc(Cl)c(Cl)c2)C(=O)/C1=C/c1cccc(OC(=O)c2cccs2)c1	56*	82*	.	.	.
Cc1ccccc1N=Cc1c(O)n(-c2nccs2)c(=O)c2ccccc12	-13	-5	-2	6	3
CCc1ccc(NC(=S)Nc2ccc3[nH]c(=O)[nH]c3c2)cc1	72*	1.7*	14	-4	22
CCc1ccc(C2C(C#N)=C(N)N(N(C)C)C3=C2C(=O)CCC3)cc1 (stereo not given)	2	4	0	36*	-12
CC(=O)NC(c1ccccc1)c1nc(-c2cncnc2)cs1 (stereo not given)	.	.	4	6	2
COC(=O)C1C2CC3c4[nH]c5cc(OC)ccc5c4CCN3CC2CC(OC(=O)CC(C)=O)C1OC (stereo not given)	.	.	-56	47*	-28
O=c1/c(=C\c2ccc(F)cc2)sc2n1CCCN=2	-7	-3	7	39*	2
O=C(/C=C/c1ccco1)N1CCc2ccccc21	95	18*	-6	58*	8
C=CCn1c(=O)/c(=C/c2ccc(C)o2)s/c1=C(/C#N)C(=O)c1ccccc1	128*	?	12	10	-111
N#C/C(=C\c1ccc(-c2cccc([N+](=O)[O-])c2)o1)C(=O)Nc1nc(-c2cccs2)cs1	-5	9	1	-21	1
CCCn1nc(C(=O)Nc2ccc3c(c2)OCCO3)c2ccccc2c1=O	.	.	-7	6	4
Cc1cc(SCC(=O)NC(=O)NCc2ccco2)nc2c(C)cccc12	27*	51*	-4	3	14
O=C(Nc1ccccc1Cl)c1cc(C2CCCN(C(=O)OCCF)C2)on1 (stereo not given)	.	.	0	37*	2
O=C1CC(/C=C/c2ccccn2)=Nc2ccccc2N1	1	46	-13	13	-22
C=CCOCCn1[nH]c2ccccc2c1=O	.	.	-2	2	10
O=C(Nc1ccc(Cl)c(Cl)c1)c1ccccc1	.	.	0	43*	-3
CNc1ccc(Br)cc(C(=O)/C=C/c2ccc(OC)cc2)c1=O	1	32	-18	6	-23
CC1(C(=O)Nc2cccc(NS(C)(=O)=O)c2)CCN1CCc1ccccc1 (stereo not given)	.	.	2	15	-3
CCc1nc(NCCC(C)C)c(C#N)c2c1CCCC2	2	-10	-3	43*	-1
CC1CCCC(N2CCN(S(=O)(=O)c3ccccc3)CC2)C1 (stereo not given)	27	12	0	11	9
Oc1ccc(/C=N/Nc2ccc(C(F)(F)F)cn2)cc1	3	6	-2	4	7
CC(CN1CCCCC1)C(=O)NNC(=O)C12CC3CC(CC(C3)C1)C2 (stereo not given)	8	2	6	-3	4
Cc1nc2c([nH]1)C1(CCN(Cc3ccccc3)CC1)C(C#N)=C(N)O2	66*	45*	-12	21	5
COc1ccc([N+](=O)[O-])cc1N(CC(O)CN1CCOCC1)S(=O)(=O)c1ccccc1 (stereo not given)	4	-7	1	4	-2
OC(CN1CCN(Cc2ccc3c(c2)OCO3)CC1)c1c[nH]c2ccccc12 (stereo not given)	-8	-3	7	6	-12
CN(C)c1ccc(-c2n[nH]c(=S)n2-c2ccccc2)cc1	0	-10	2	-6	-3
